Test results from ChEMBL document CHEMBL1151703, “Irreversible inhibition of dihydrodipicolinate synthase by 4-oxo-heptenedioic acid analogues” (Bioorg Med Chem, 2008).
Activity calls are given as the source filed them. No cut-off for these calls is given here.

Legend:
[1] = target: T1, 4-hydroxy-tetrahydrodipicolinate synthase (Escherichia coli K-12, UniProt P0A6L2); test: Inhibition of Escherichia coli DHDPS
T1 sequence (P0A6L2 whole entry): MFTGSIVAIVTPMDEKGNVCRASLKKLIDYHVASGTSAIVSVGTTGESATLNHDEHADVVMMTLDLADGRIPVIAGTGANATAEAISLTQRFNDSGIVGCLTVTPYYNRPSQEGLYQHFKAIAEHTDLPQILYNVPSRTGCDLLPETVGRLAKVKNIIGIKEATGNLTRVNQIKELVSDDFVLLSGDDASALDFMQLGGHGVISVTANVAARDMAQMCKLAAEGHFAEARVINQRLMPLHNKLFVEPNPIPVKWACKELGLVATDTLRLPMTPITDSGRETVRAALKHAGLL

[2] = target: T2, 4-hydroxy-tetrahydrodipicolinate synthase (Escherichia coli K-12) (UniProt P0A6L2); test: Ratio of Kinact to Ki(app) for Escherichia coli recombinant DHDPS
T2 sequence (whole entry): T1 sequence (P0A6L2 whole entry)
Procedure, shortened: (§1)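 Recombinant E. coli DHDPS, purified, pre-incubated with inhibitor for various times before activity measurement in a coupled assay with E. coli DHDPR (modified coupled assay) at 30 °C; inhibitor range 0.1–250 mM across compounds. Each decay curve was fitted to give kobs; kobs versus [I] was fitted to give kinact and Ki(app); the second-order rate constant is kinact/Ki(app).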

[3] = target: T2, 4-hydroxy-tetrahydrodipicolinate synthase (Escherichia coli K-12); test: (§2) Inhibition of Escherichia coli recombinant DHDPS overexpressed with DHDPR assessed as residual activity by modified coupled assay; conditions: TDE = time-dependent effect; procedure, shortened: as §1
[4] = target: T1, 4-hydroxy-tetrahydrodipicolinate synthase; test: as §2; conditions: read-out: Ki(app); procedure, shortened: as §1
[5] = target: T2, 4-hydroxy-tetrahydrodipicolinate synthase (Escherichia coli K-12); test: Inactivation of Escherichia coli recombinant DHDPS; procedure, shortened: as §1
[6] = target: T2, 4-hydroxy-tetrahydrodipicolinate synthase (Escherichia coli K-12); test: Inhibition of Escherichia coli recombinant DHDPS overexpressed with DHDPR assessed as residual activity at 2 mM within 6 min by modified coupled assay; procedure, shortened: as §1
[7] = Inhibition of succinyl co-transferase; conditions: read-out: Ki(app)
[8] = target: T3, 4-hydroxy-tetrahydrodipicolinate synthase (Bacillus subtilis (strain 168), UniProt Q04796); test: Inhibition of Bacillus subtilis DHDPS
T3 sequence (Q04796 whole entry): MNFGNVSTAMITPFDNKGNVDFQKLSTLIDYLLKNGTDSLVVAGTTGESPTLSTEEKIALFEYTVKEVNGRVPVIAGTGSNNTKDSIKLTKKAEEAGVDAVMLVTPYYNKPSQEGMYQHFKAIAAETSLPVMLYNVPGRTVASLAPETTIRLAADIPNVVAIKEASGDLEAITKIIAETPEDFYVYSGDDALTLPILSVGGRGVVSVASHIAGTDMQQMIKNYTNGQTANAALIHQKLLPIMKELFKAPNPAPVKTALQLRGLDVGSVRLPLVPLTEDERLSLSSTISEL

Ki [1] | Ratio [2] | Activity [3] | Ki [4] | Kinact [5] | SMILES | other results
700 µM |  |  |  |  | CCCC(=O)C(=O)O | 
 | 0.12 M⁻¹ s⁻¹ | tde | 32400 µM | 4.1 ×10⁻³ /s | O=C(O)/C=C/C(=O)CCC(=O)O | 
16 µM |  |  |  |  | O=CC(=O)O [GLYOXYLATE] | 
 | 0.11 M⁻¹ s⁻¹ | tde | 10900 µM | 1.2 ×10⁻³ /s | CCOC(=O)/C=C/C(=O)CCC(=O)OCC | 
830 µM |  |  |  |  | CCC(=O)C(=O)O | 
 | 5.9 M⁻¹ s⁻¹ |  | 4950 µM | 29 ×10⁻³ /s | CCOC(=O)/C=C/C(=O)/C=C/C(=O)OCC | Activity [6]: Active
 | 1.2 M⁻¹ s⁻¹ | tde | 1630 µM | 1.9 ×10⁻³ /s | O=C(O)/C=C/C(=O)/C=C/C(=O)O | Ki [7]: 530 µM
 |  |  |  |  | O=C(O)C(=O)CCCC(=O)C(=O)O | Ki [8]: 160 µM

SMILES | Ki [1] | Ratio [2] | Activity [3] | Ki [4] | Kinact [5] | other results
O=C(O)C(=O)CF | 220 µM |  |  |  |  | 
